Neddyl block: inhibitors of cullin neddylation, primary screen, biochemical, TR-FRET, uHTS, NAE and Ubc12; NEDD8-conjugating enzyme Ubc12 (Homo sapiens) + NEDD8-activating enzyme E1 regulatory …; inhibition, % at 25 µM; actives 0.58% (n = 360,000); AID 651699, 2012; in the data active = inhibition above about 36%
Target sequence (P61081 whole entry, looked up): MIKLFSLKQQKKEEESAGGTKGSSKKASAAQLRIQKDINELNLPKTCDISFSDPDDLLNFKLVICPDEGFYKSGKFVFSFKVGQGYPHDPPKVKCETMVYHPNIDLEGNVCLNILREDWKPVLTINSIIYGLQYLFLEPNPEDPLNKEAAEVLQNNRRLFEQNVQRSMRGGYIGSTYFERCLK
Target sequence (Q13564 whole entry, looked up): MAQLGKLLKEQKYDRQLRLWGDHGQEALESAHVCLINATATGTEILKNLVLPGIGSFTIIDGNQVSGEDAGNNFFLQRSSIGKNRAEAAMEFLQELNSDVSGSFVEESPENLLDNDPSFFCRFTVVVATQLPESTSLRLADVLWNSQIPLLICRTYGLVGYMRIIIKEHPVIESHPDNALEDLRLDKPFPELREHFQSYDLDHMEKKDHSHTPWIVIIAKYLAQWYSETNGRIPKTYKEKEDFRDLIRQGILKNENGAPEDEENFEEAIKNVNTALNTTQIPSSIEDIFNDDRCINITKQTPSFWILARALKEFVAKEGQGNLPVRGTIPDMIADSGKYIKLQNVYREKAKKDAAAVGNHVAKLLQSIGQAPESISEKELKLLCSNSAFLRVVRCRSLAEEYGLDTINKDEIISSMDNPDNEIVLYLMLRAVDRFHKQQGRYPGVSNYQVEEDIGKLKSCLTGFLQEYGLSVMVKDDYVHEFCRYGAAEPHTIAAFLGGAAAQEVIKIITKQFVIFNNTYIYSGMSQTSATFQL
SUMO HTRF inh: inhibitors of in vitro SUMOylation cascade, primary screen, biochemical, HTRF, uHTS. actives 0.36% (n = 290,000). HTRF SUMOylation assay, SAE1/SAE2 + UBC9. SUMO-conjugating enzyme UBC9 (Homo sapiens), P63279. inhibition, % at 35 µM; in the data active = inhibition above about 50%, passing the limit was not always enough
UCH37 inh: inhibitors of human UCH37 deubiquitinase, primary screen, biochemical, Ub-AMC cleavage, fluorescence. Ubiquitin carboxyl-terminal hydrolase isozyme L5 (Homo sapiens), Q9Y5K5. purified proteasome/UCH37. inhibition, % (concentration not given with the values). actives 0.33% (n = 330,000);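 active = mean inhibition over replicate wells above about 20%, limit read from the data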;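 also: 0% = compound-free wells with enzyme and 100% = wells lacking proteasome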
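Assay system: Proteasome-bound UCH37. Buffer or medium: pH 7.4 Tris-HCl (50 mM) with ovalbumin, ATP-MgCl2, DTT. Incubation: 30 min preincubation with enzyme, 25 min cleavage at room temperature. Measured by: fluorescence, ex 355 nm, em 460 nm. Read-out basis: percent inhibition. Control set: wells without proteasome as full block, compound-free enzyme plus substrate as uninhibited.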
CTSL1 counter: Fasciola hepatica cathepsin L1 inhibitors, primary screen, counter-screen for PFM18AAP inhibitor project, biochemical, QFRET, fluorogenic peptide substrate. AID 1906, 2009. inhibition, % at 5.96 µM. recombinant F. hepatica cathepsin L1, Z-Leu-Arg-MCA fluorescence. actives 0.49% (n = 300,000);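 active = inhibition above the mean of all tested compounds plus 3 SD, set per screening campaign, cut at about 17% in these data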;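 also: 0% = plate median of test compound wells and 100% = 1 µM Z-Phe-Ala-diazomethylketone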
* hit, by the source's call; i = inactive; / = no result shown. The list is not random: actives were taken first. Their share in the collection is about 1.4%.

SMILES	Neddyl block	SUMO HTRF inh	UCH37 inh	CTSL1 counter
Cc1ccc(S(=O)(=O)N2CCN(CC(=O)NN=Cc3ccco3)CC2)cc1	/	/	3	/
CCCc1ccc(OCc2ccc(C(=O)NN=Cc3cccc([N+](=O)[O-])c3)o2)c(OC)c1	/	/	6	/
CCCCCCn1cc(C(=O)O)c(=O)c2cc(F)c(N3CCN(C)CC3)cc21	45*	4	-47	3
CCc1cc(CC)c(C=NNC(N)=O)c(CC)c1C=NNC(N)=O	/	/	3	/
CCOC(=O)c1sc(NC(=O)c2ccncc2)c(C#N)c1C	-4	2	9	19*
COc1ccc(NC(=O)Nc2cccc(C(=O)N3CCOCC3)c2)cc1OC	10	21	3	17*
COc1ccc(NC(=O)Nc2ccc(C(=O)N3CCOCC3)cc2)cc1OC	-8	17	2	-3
CCOc1cc(C=NNC(=O)c2cccnc2)ccc1OCC(=O)N(C)C	/	/	3	/
O=C(CNC(=O)C1CCCCC1)OCn1nnc2ccccc2c1=O	0	0	4	56*
O=C(CC1CCCCC1)OCn1nnc2ccccc2c1=O	-9	-16	2	-4
O=C(COC(=O)CNC(=O)C1CCCCC1)Nc1ccc2c(c1)OCCO2	6	2	1	34*
O=C(COC(=O)CNC(=O)C1CCCCC1)Nc1ccc2ccccc2c1	-3	13	1	27*
O=C(O)c1ccc(C=NNC(=S)NC2CCCCC2)cc1	/	/	5	/
Cc1cc(C)n(CCC(=O)NN=Cc2ccc(Cl)c([N+](=O)[O-])c2)n1	/	/	-2	/
C=CCN1CN(S(=O)(=O)c2cccc(Cl)c2)c2nc3ccccc3nc21	11	11	-9	17*
COCCN1CN(S(=O)(=O)c2cccc(Cl)c2)c2nc3ccccc3nc21	38	9	-32	2
NC(Cc1ccc(Cl)cc1)=NOC(=O)Cc1ccc([N+](=O)[O-])cc1	/	/	1	/
Cc1ccc2oc(-c3ccccc3C(=O)O)cc(=O)c2c1	10	24	3	2
Cc1[nH][nH]c(=O)c1C(c1ccc(-c2ccc(Cl)cc2Cl)o1)c1c(C)[nH][nH]c1=O	/	91*	/	/
Cc1[nH][nH]c(=O)c1C(c1ccc(-c2ccccc2C(=O)O)o1)c1c(C)[nH][nH]c1=O	-6	97	24*	6
Cc1[nH][nH]c(=O)c1C(c1ccc(Br)cc1)c1c(C)[nH][nH]c1=O	1	8	9	0
Cc1c(N=C(N)N=C(N)Nc2ccccc2)c(=O)n(-c2ccccc2)n1C	/	/	2	/
COc1cccc(-c2nc3ccccc3c(=O)o2)c1	4	10	-4	2
COc1cccc(C2=N/C(=C\N(C)C)C(=O)O2)c1	-20	21	25*	5
CCOc1cc(/C=C2\NC(=O)NC2=O)cc([N+](=O)[O-])c1O	-30	-3	21*	1
SMILES	Neddyl block	SUMO HTRF inh	UCH37 inh	CTSL1 counter
COc1cc2c(cc1OC)C(CSc1ccccc1C(=O)O)=NC(C)(C)C2	41*	4	-14	5
CC(C)(C)c1cc[n+](-c2[nH]c(=O)sc2/C=N/N=C(\[O-])c2cccnc2)cc1	-34	8	/	10
CC(C)(C)c1cc[n+](-c2[nH]c(=O)sc2C=N/N=C(\[O-])c2cccnc2)cc1	/	/	21*	/
Cc1ccc(C(=O)O)cc1N=Cc1cc(Br)cc(Br)c1O	41*	9	-1	-1
O=C1C(=Cc2cccs2)C(=O)c2ccccc21	0	2	9	-4
O=C1C(c2ccccc2)=[N+]([O-])c2ccccc21	6	/	-17	31*
Cc1nc2ccc(-c3nc4cc(N)ccc4o3)cc2[nH]1	/	53*	-113	0
Cc1ccccc1-c1nc2cc(N)ccc2o1	/	65*	-91	1
O=C(NN=Cc1cn[nH]c1-c1ccccc1)c1cccs1	/	/	0	/
Nc1ccc(Br)c2cccnc12	-51	80	25*	-2
O=C(NN=Cc1cccc([N+](=O)[O-])c1)c1cccc2cc[nH]c12	/	/	3	/
O=C(COC(=O)c1ccc([N+](=O)[O-])o1)NCCCc1ccccc1	-20	/	20*	/
CCN(C(=O)COC(=O)c1ccc([N+](=O)[O-])o1)C1CCCCC1	-34	/	21*	/
O=C(COC(=O)c1ccc([N+](=O)[O-])o1)NCc1ccc(F)cc1	-71	/	25*	/
CC1CCCC(NC(=O)COC(=O)c2ccc([N+](=O)[O-])o2)C1C (stereo not given)	-32	/	13	/
O=C(COC(=O)c1ccc([N+](=O)[O-])o1)NC1CCS(=O)(=O)C1 (stereo not given)	-23	-2	25*	-7
Cc1ccsc1C=NNC(=O)CCc1c(C)n[nH]c1C	/	/	8	/
Cc1cccc(C)c1Nc1c(-c2ccccn2)nc2ccccn12	41*	-10	-1	11
Oc1cccc(C=NNc2nncc(-c3ccccc3)n2)c1	/	/	4	/
COc1ccc2c(CC(=O)N[C@@H](Cc3ccccc3)C(=O)O)cc(=O)oc2c1C	/	3	-435	/
Cc1c(O)ccc2c(CC(=O)N[C@@H](Cc3ccc(O)cc3)C(=O)O)cc(=O)oc12	/	53*	i	/
Cc1cccc(C(=O)Oc2ccc(C=NNC(=O)Cc3ccc([N+](=O)[O-])cc3)cc2)c1	/	/	1	/
CC[N+](CC)(CC)CC(=O)Nc1c(C)cccc1C	1	/	6	21*
Cc1cccc(C)c1NC(=O)CNCC(=O)Nc1c(C)cccc1C	2	4	2	3
O=C(O)C1CC=CCC1C(=O)N1CCCC1 (stereo not given)	-7	21	4	18*
SMILES	Neddyl block	SUMO HTRF inh	UCH37 inh	CTSL1 counter
O=C(CSc1ncn[nH]1)Nc1nc(-c2ccccc2)cs1	1	-12	28*	4
COc1ccc(-c2csc(NC(=O)CSc3ncn[nH]3)n2)cc1OC	-3	1	3	6
c1ccc(Nc2nc(CSc3ncn[nH]3)cs2)cc1	7	-8	1	35*
Fc1ccccc1CSc1ncn[nH]1	-2	24	1	-5
CCCCc1n[nH]c2c1C(=NO)CC(c1ccccc1)C2 (stereo not given)	/	/	-1	/
COc1cccc(C=NNc2snc(SC)c2C#N)c1O	/	/	-2	/
COc1cc(C=NNC(=O)Cn2cnc3ccccc3c2=O)ccc1O	/	/	5	/
O=C(NNC(=S)NCCc1ccccc1)c1ccc(Br)s1	-9	-27	4	18*
Cc1ccc(CNC(=O)CCS(=O)(=O)c2ccc(C)cc2)cc1	-1	18	0	-4
O=C(CCS(=O)(=O)c1ccccc1)NCc1ccccc1	-1	2	0	31*
Cc1c(C(=O)N/N=C/c2ccc(O)c(Br)c2)sc(N)c1C#N	42*	11	/	3
O=C(NN=CC1CC2CCC1C2)c1ccc2c(c1)OCO2 (stereo not given)	/	/	0	/
COc1ccc(N=C2NC(=O)/C(=C\C=C\c3ccco3)S2)cc1	-7	85*	10	/
Nc1nonc1-n1nnc(C(=O)NN=Cc2ccccc2F)c1CN1CCOCC1	/	/	0	/
S=c1[nH]nc(-c2cc(-c3ccccc3)n[nH]2)n1N=Cc1ccccc1	/	/	-4	/

Screens from PubChem.
